Source: paper PMC5522708 (Archives of biochemistry and biophysics, 2016)

Legend:
[1] = molecular target: human renalase (Homo sapiens, UniProt Q5VYX0); type: biochemical, H. sapiens; details: for inhibition of 6DHNAD oxidation (reductive half reaction): 173 µM 6DHNAD, anaerobic
[2] = system: renalase; assay: HPLC substrate analysis of reduced NR and NMN isomers with renalase; type: biochemical; details: ~12.5 µM renalase, 10 min, HPLC of borohydride-reduced mixtures, pH 7.5
Method in brief: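 Each mixture was split: one half received renalase, the other served as the no-enzyme and stability control. After 10 min, enzyme was removed by 10 kDa ultrafiltration. Filtrates ran on isocratic C18 HPLC (same buffer) with detection at 260/370 nm, corrected for dilution.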

[3] = molecular target: HsRen (human renalase); details: cited from earlier work; for binding constants of the products: earlier work, no reference given
[4] = system: E.coli malate dehydrogenase; details: competitive; cited from earlier work
[5] = molecular target: specific enzymes that have β-NADH as substrate; details: competitive; cited from earlier work
[6] = molecular target: HsRen (renalase from H. sapiens) (Homo sapiens, UniProt Q5VYX0); assay: Reductive half-reaction of HsRen; type: biochemical; details: anaerobic, 25 °C; for increase in kred/Kd on addition of ADP: ADP 4–5 mM
HsRen (renalase from H. sapiens), sequence (Q5VYX0 18-342): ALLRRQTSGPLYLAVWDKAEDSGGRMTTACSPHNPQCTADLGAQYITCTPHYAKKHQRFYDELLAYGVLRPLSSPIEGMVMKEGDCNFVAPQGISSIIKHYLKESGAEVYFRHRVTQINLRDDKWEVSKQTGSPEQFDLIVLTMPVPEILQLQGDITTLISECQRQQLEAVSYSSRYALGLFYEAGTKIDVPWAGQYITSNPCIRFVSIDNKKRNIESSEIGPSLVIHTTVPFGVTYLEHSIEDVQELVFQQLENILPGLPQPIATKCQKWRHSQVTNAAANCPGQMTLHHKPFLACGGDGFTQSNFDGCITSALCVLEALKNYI
Method in brief: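 Anaerobic stopped-flow was run at 25 °C in 20 mM HEPES, pH 7.5, with glucose/glucose oxidase O2 scavenging. HsRen was 6–11 µM post-mix, and flavin reduction was read at 458 nm. DHNR runs included 2 mM octyl-β-glucoside.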

human renalase, sequence (Q5VYX0 18-342): as above

## Nc1ncnc2c1ncn2[C@@H]1O[C@H](COP(=O)(O)OP(=O)(O)O)[C@@H](O)[C@H]1O [ADP, adenosine diphosphate]
[1]
  Kd: 15 mM

## NC(=O)c1ccc[n+]([C@@H]2O[C@H](COP(=O)([O-])O)[C@@H](O)[C@H]2O)c1 [NMN^+, nicotinamide mononucleotide]
[1]; HsRen
  inhibition of 6DHNAD oxidation (reductive half reaction): did not yield any substrate inhibition

## NC(=O)C1=CC=CN([C@@H]2O[C@H](CO)[C@@H](O)[C@H]2O)C1 [2DHNR]
[2]
  consumed by renalase (substrate): consumed

## NC(=O)C1=CN([C@@H]2O[C@H](COP(=O)(O)OP(=O)(O)OC[C@H]3O[C@@H](n4cnc5c(N)ncnc54)[C@H](O)[C@@H]3O)[C@@H](O)[C@H]2O)CC=C1 [6DHNAD, 6-dihydronicotinamide adenine dinucleotide]
[3]; read-out: measured dissociation constant for the substrate
  Kd: 0.173 mM
[4]
  Ki: 34 nM
[5]
  Ki values: sub-micromolar range

## NC(=O)c1ccc[n+]([C@@H]2O[C@H](COP(=O)([O-])OP(=O)(O)OC[C@H]3O[C@@H](n4cnc5c(N)ncnc54)[C@H](OP(=O)(O)O)[C@@H]3O)[C@@H](O)[C@H]2O)c1 [β-NADP^+, oxidized nicotinamide adenine dinucleotide phosphate]
[3]
  binding constants of the products: low millimolar

## NC(=O)C1=CC=CN([C@@H]2O[C@H](COP(=O)(O)O)[C@@H](O)[C@H]2O)C1 [2DHNMN, 2-dihydronicotinamide mononucleotide]
[2]
  consumed by renalase (substrate): consumed

## CNC(=O)c1cccnc1 [methyl nicotinamide]
[1]; HsRen
  inhibition of 6DHNAD oxidation (reductive half reaction): did not show measureable inhibition

## NC(=O)C1=CN(C2OC(COP(=O)(O)O)C(O)C2O)CC=C1 (centres unmarked) [6DHNMN, 6-dihyronicotinamide mononucleotide]
[2]
  consumed by renalase (substrate): consumed
[6]; pH 7.5
  effect of AMP counterpart ligand on kred/Kd: no measurable difference

## NC(=O)C1=CN([C@@H]2O[C@H](CO)[C@@H](O)[C@H]2O)C=CC1 [4DHNR, 4-dihydronicotinamide riboside]
[1]; HsRen
  inhibition of 6DHNAD oxidation (reductive half reaction): inhibitory

## NC(=O)c1cccnc1 [nicotinamide]
[1]
  IC50: > 68 mM
[1]; HsRen
  inhibition of 6DHNAD oxidation (reductive half reaction): did not show measureable inhibition

## NC(=O)C1=CN([C@@H]2O[C@H](COP(=O)(O)O)[C@@H](O)[C@H]2O)C=CC1 [4DHNMN, 4-dihydronicotinamide mononucleotide]
[1]; HsRen
  difference in the Kd for 4DHNMN compared to 4DHNR: six-fold
  inhibition of 6DHNAD oxidation (reductive half reaction): inhibitory

## NC(=O)c1ccc[n+]([C@@H]2O[C@H](COP(=O)([O-])OP(=O)(O)OC[C@H]3O[C@@H](n4cnc5c(N)ncnc54)[C@H](O)[C@@H]3O)[C@@H](O)[C@H]2O)c1 [β-NAD^+, oxidized nicotinamide adenine dinucleotide]
[3]
  binding constants of the products: low millimolar

## NC(=O)c1ccc[n+]([C@@H]2O[C@H](CO)[C@@H](O)[C@H]2O)c1 [NR^+, nicotinamide riboside]
[1]
  IC50: > 7.3 mM
[1]; HsRen
  inhibition of 6DHNAD oxidation (reductive half reaction): did not yield any substrate inhibition

## NC(=O)C1=CN([C@@H]2O[C@H](CO)[C@@H](O)[C@H]2O)CC=C1 [6DHNR, 6-dihydornicotinamide riboside]
[2]
  consumed by renalase (substrate): consumed
[6]; pH 7.5
  increase in kred/Kd on addition of ADP: 7 fold
[6]; pH 7.5, listed as 6-dihydronicotinamide riboside
  increase in kred/Kd on addition of ADP: seven

## Nc1ncnc2c1ncn2[C@@H]1O[C@H](COP(=O)(O)O)[C@@H](O)[C@H]1O [AMP, adenosine monophosphate]
[1]; HsRen
  inhibition of 6DHNAD oxidation (reductive half reaction): did not show measureable inhibition
